Series [1] in a line: Half life of hydrolysis in deuterated phosphate buffer at pD 7.8. The following applies: pH 7.8.
Series [2] concerns SF-268. As to the kind of experiment: Antitumor activity against human SF268 cells at 100 uM relative to control. The format is functional. The essentials: (§1)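 NCI three-cell-line one-dose primary anticancer prescreen at 100 µM. Growth is expressed as % of untreated control cells, with the control taken as 100%.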
Series [3] has as its system NCI-H460. The experiment in a line: Antitumor activity against human NCI-H460 cells at 100 uM relative to control. The format is functional. The essentials: as §1
Series [4] deals with MCF7. As to the kind of experiment: Antitumor activity against human MCF7 cells at 100 uM relative to control. The format is functional. In outline: as §1
For series [5], the system named is Non-small cell lung cancer cell line. The experiment in a line: Antitumor activity against human NCI non-small cell lung cancer cell line panel. The format is functional, cell-based. In outline:
(§2)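 Tested in the NCI in vitro disease-oriented human tumor cell screen. The endpoints are IC50 (molar concentration giving 50% growth inhibition), TGI (total growth inhibition) and LC50 (50% net cell death). The maximal concentration tested was 100 μM. Subpanel values are means of several individual cell lines.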

A further series relates to carcinoma cell line. The experiment in a line: Antitumor activity against human NCI ovarian carcinoma cell line panel. The format is functional, cell-based. The essentials:
as §2

The test system of series [6] is NCI. As to the kind of experiment: Antitumor activity against human NCI CNS cancer cell line panel. The format is functional, cell-based. In outline: as §2
For series [7], the system named is NCI. The experiment in a line: Antitumor activity against human NCI breast cancer cell line panel. The format is functional, cell-based. The essentials: as §2
Series [8] deals with NCI. The experiment in a line: Antitumor activity against human NCI prostate cancer cell line panel. The format is functional, cell-based. The essentials:
as §2

The test system of series [9] is NCI. The experiment in a line: Antitumor activity against NCI human melanoma cell line panel. The format is functional, cell-based. In outline: as §2
In series [10] the test system is NCI. The experiment in a line: Antitumor activity against human NCI colon cancer cell line panel. The format is functional, cell-based. In outline: as §2
Series [11] has as its system NCI. The experiment in a line: Antitumor activity against human NCI leukemia cell line panel. The format is functional, cell-based. In outline: as §2
The test system of series [12] is NCI. As to the kind of experiment: Antitumor activity against human NCI renal cancer cell line panel. The format is functional, cell-based. In outline:
as §2

The test system of series [13] is SF-268. As to the kind of experiment: Antitumor activity against human SF268 cells at 50 uM relative to control. The format is functional. The essentials: (§3)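 Tested in the NCI three-cell-line one-dose primary anticancer prescreen. The read-out is growth as % of untreated control cells (100%) at 50 μM.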
The subject of series [14] is NCI-H460. The experiment in a line: Antitumor activity against human NCI-H460 cells at 50 uM relative to control. The format is functional. In outline:
as §3

The test system of series [15] is MCF7. As to the kind of experiment: Antitumor activity against human MCF7 cells at 50 uM relative to control. The format is functional. The essentials: as §3

Molecules are shown by their SMILES.

The compound `CN(/N=N/c1nc(OCc2ccccc2)c2nc[nH]c2n1)C(=O)Oc1ccc(C(N)=O)cc1` displayed a half-life in series [1] (deuterated phosphate buffer) of 6.42 h.
Same read-out and setting: in the case of `CC(=O)Nc1ccc(OC(=O)N(C)/N=N/c2nc(OCc3ccccc3)c3nc[nH]c3n2)cc1` it was 19.3 h.
`CN(/N=N/c1nc(OCc2ccccc2)c2nc[nH]c2n1)C(=O)Oc1ccccc1`: the Activity in the series on SF-268 [2] came to 102%; in the series on NCI-H460 [3] it was 87%; in the series with MCF7 [4], 107%. Also, in series [1] (deuterated phosphate buffer), the half-life worked out at 19.2 h.
As for `CN(/N=N/c1nc(OCc2ccccc2)c2nc[nH]c2n1)C(=O)Oc1ccc(S(N)(=O)=O)cc1`, in series [1] (deuterated phosphate buffer), the half-life was 2.82 h.
Regarding `CCOC(=O)N(C)/N=N/c1nc(OCc2ccccc2)c2nc[nH]c2n1`, the Activity in the series with SF-268 [2] is listed as 91%; with NCI-H460 [3], 90%; in the series with MCF7 [4] it was 103%. Further, the half-life in series [1] (deuterated phosphate buffer) worked out at 58.3 h.
In the case of `CC(=O)N(C)/N=N/c1nc(OCc2ccccc2)c2nc[nH]c2n1`, the values for the Activity in the series with SF-268 [2], in the series with NCI-H460 [3] and with MCF7 [4] were 78%, 89% and 99%, respectively. Further, the half-life in [1] (deuterated phosphate buffer) is 58.3 h.
For the compound `Cn1nnc2c(C(N)=O)ncn2c1=O` [TEMOZOLOMIDE], the IC50 in [5] was 100 µM; in the series with carcinoma cell line it was 91 µM; in the series with NCI [6] it was 93 µM; in the series on NCI [7], 100 µM; in the series with NCI [8], 100 µM; in the series with NCI [9] it was 98 µM. For the same compound, the IC50 in the series with NCI [10] turned out to be 100 µM; in the series with NCI [11], 79 µM; in the series with NCI [12], 98 µM. Moreover, the half-life in series [1] (buffer) stood at 0.417 h. For the same compound, the TGI with NCI [11] was above 100 µM. In addition, in the series with NCI [11] (read-out: LC50 (the source's name)), the CC50 is above 100 µM.
On to `CN(/N=N/c1nc(OCc2ccccc2)c2nc[nH]c2n1)C(=O)c1ccccc1`, for which the Activity with SF-268 [2] was 79%; in the series on NCI-H460 [3], 93%; in the series on MCF7 [4], 107%. Also, in series [1] (deuterated phosphate buffer), the half-life stood at 38.3 h.
Take `COC(=O)c1ccc(OC(=O)N(C)/N=N/c2nc(OCc3ccccc3)c3nc[nH]c3n2)cc1`: the Activity came out at 107% in the series with SF-268 [13], 53% with NCI-H460 [14] and 116% with MCF7 [15]. Also, the half-life in [1] (deuterated phosphate buffer) came out at 2.45 h.
For `CN(/N=N/c1nc(OCc2ccccc2)c2nc[nH]c2n1)C(=O)c1ccc([N+](=O)[O-])cc1`, the half-life in series [1] (deuterated phosphate buffer) was 16 h.
The same measure, in the same setting: for `CN(/N=N/c1nc(OCc2ccccc2)c2nc[nH]c2n1)C(=O)c1cccnc1` the value was 8.83 h.

For the origin of these results see ChEMBL document CHEMBL1149311, “Synthesis and antitumor activity of methyltriazene prodrugs simultaneously releasing DNA-methylating agents and the antiresistance drug O(6)-benzylguanine” (J Med Chem, 2004).
